Results on three molecules are retold here after ChEMBL document CHEMBL4041461, “Discovery of 6,7-dihydro-3H-pyrano[4,3-c]isoxazol-3-ones as a new class of pathogen specific anti-leptospiral agents” (Eur J Med Chem, 2017).

Structures are written as SMILES. In brackets after ≈: the same amount, converted by molar mass. Activity calls are given as the source filed them. The calls are words filed in the database; no cut-off is given here.

The nature of series [1]: (§1) Antibacterial activity against Leptospira interrogans serovar Canicola PAI-1 infected cyclophosphamide-treated BALB/c mouse assessed as mouse survival at 5 mg/kg, ip administered once daily for 3 days. As to conditions: PAI-1, ip, 72 h. Type of series: functional. The method in brief:
(§2)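 Cyclophosphamide-treated (Cy-)BALB/c mice were challenged with pathogenic Leptospira Canicola. They were dosed once daily for 3 days at 5, 10 or 20 mg/kg. Controls were untreated mice and doxycycline at 5 mg/kg once daily. Survival was recorded to the end of the study period. Kidneys were checked by 16S qPCR and by re-isolation in EMJH semi-solid medium.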

In series [2] the test system is THP-1. The series is described as follows: Cytotoxicity against human THP1 cells assessed as cell growth inhibition upto 25 ug/mL after 24 hrs by MTT assay. The class given is cell-based. As to conditions: thp-1, 24 h.
For series [3], the system named is Leptospira interrogans serovar Autumnalis. The series is described as follows: Antibacterial activity against Leptospira interrogans serovar Autumnalis N2 at 500 ug/mL after 2 hrs by micro dilution assay. Type of series: functional. The method, boiled down:
(§3)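 Preliminary screen by broth microdilution against L. interrogans serovar Autumnalis strain N2, each compound at 500, 250, 125, 62.5 and 31.25 µg/mL. Growth at each concentration was scored as resistance (R) or inhibition (I), and the MIC was taken from these scores. Triplicates.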

For series [4] the test system is unchanged. The series is described as follows: Antibacterial activity against Leptospira interrogans serovar Autumnalis N2 at 250 ug/mL after 2 hrs by micro dilution assay. Type of series: functional. The method, boiled down:
as §3

Series [5] has the same test system. The series can be described thus: Antibacterial activity against Leptospira interrogans serovar Autumnalis N2 at 125 ug/mL after 2 hrs by micro dilution assay. The class given is functional. The method, boiled down:
as §3

For series [6] the test system is unchanged. The series can be described thus: Antibacterial activity against Leptospira interrogans serovar Autumnalis N2 at 62.5 ug/mL after 2 hrs by micro dilution assay. The class given is functional. The method, boiled down:
as §3

For series [7] the test system is unchanged. The series can be described thus: Antibacterial activity against Leptospira interrogans serovar Autumnalis N2 at 31.25 ug/mL after 2 hrs by micro dilution assay. The class given is functional. The method, boiled down:
as §3

The nature of series [8]: Antibacterial activity against Leptospira interrogans serovar Australis Ballico after 2 hrs by micro dilution assay. Type of series: functional.
Series [9] is described as follows: Antibacterial activity against Leptospira interrogans serovar Autumnalis N2 after 2 hrs by micro dilution assay. As to conditions: N2, 2 h. Type of series: functional.
A short description of series [10]: Antibacterial activity against Leptospira interrogans serovar Ballum Mus 127 after 2 hrs by micro dilution assay. As to conditions: Mus 127, 2 h. Type of series: functional.
Series [11] is described as follows: Antibacterial activity against Leptospira interrogans serovar Bataviae Swart after 2 hrs by micro dilution assay. The class given is functional.
The nature of series [12]: Antibacterial activity against Leptospira interrogans serovar Canicola Hond Utrecht IV after 2 hrs by micro dilution assay. Type of series: functional.
A short description of series [13]: Antibacterial activity against Leptospira interrogans serovar Grippotyphosa Moskva V after 2 hrs by micro dilution assay. Type of series: functional.
Series [14] is described as follows: Antibacterial activity against Leptospira interrogans serovar Hebdomadis after 2 hrs by micro dilution assay. Type of series: functional.
The nature of series [15]: Antibacterial activity against Leptospira interrogans serovar Icterohaemorrhagiae RGA after 2 hrs by micro dilution assay. Type of series: functional.
The nature of series [16]: Antibacterial activity against Leptospira interrogans serovar Javanica Poi after 2 hrs by micro dilution assay. The class given is functional.
Series [17] can be described thus: Antibacterial activity against Leptospira interrogans serovar Pyrogenes Salinem after 2 hrs by micro dilution assay. Type of series: functional.
The nature of series [18]: Antibacterial activity against Leptospira interrogans serovar Hardjo Hardjoprajitno after 2 hrs by micro dilution assay. Type of series: functional.
In series [19] the test system is Leptospira interrogans. The series can be described thus: (§4) Antibacterial activity against Leptospira interrogans serovar Semaranga after 2 hrs by micro dilution assay. Type of series: functional.
A short description of series [20]: Antibacterial activity against Leptospira interrogans serovar Canicola PAI-1 infected cyclophosphamide-treated BALB/c mouse assessed as mouse survival at 20 mg/kg, ip administered once daily for 3 days. The class given is functional. Particulars: PAI-1, ip, 72 h. The method in brief: as §2
Series [21] concerns Leptospira interrogans serovar Canicola. The series is described as follows: Antibacterial activity against Leptospira interrogans serovar Canicola PAI-1 infected cyclophosphamide-treated BALB/c mouse assessed as inhibition of bacterial renal colonization at 20 mg/kg,ip by RT-qPCR analysis. The class given is functional, organism-based. The method, boiled down: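 Cyclophosphamide-treated BALB/c mice were infected with pathogenic serovar Canicola, then dosed once daily for 3 days at 5, 10 or 20 mg/kg. Controls were untreated mice and doxycycline at 5 mg/kg once daily. Leptospiral load in kidney tissue was measured by qPCR for renal colonization.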

For series [22], the system named is THP-1. The series can be described thus: Cytotoxicity against human THP1 cells assessed as cell growth inhibition at >=75 ug/mL after 24 hrs by MTT assay. The class given is cell-based. As to conditions: thp-1, 24 h.
Series [23] deals with THP-1. The series can be described thus: Induction of cell death in human THP1 cells at >= 75 ug/mL after 12 hrs by propidium iodide staining based confocal laser scanning microscopic method. Particulars: thp-1, 12 h. The method, boiled down: (§5)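 THP-1 cells were exposed for 12 h to a range of concentrations, then stained with propidium iodide. PI-positive apoptotic and necrotic cells were counted manually and expressed as a percentage. Controls were untreated cells and tert-butylhydroperoxide. Mean ± SD of triplicates.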

Series [24] deals with THP-1. The series is described as follows: Induction of cell death in human THP1 cells upto 25 ug/mL after 12 hrs by propidium iodide staining based confocal laser scanning microscopic method. As to conditions: thp-1, 12 h. The method, boiled down: as §5
Series [25] can be described thus: Antibacterial activity against Leptospira interrogans serovar Pomona after 2 hrs by micro dilution assay. Type of series: functional.
The subject of series [26] is Leptospira interrogans serovar Canicola. The series is described as follows: Antibacterial activity against Leptospira interrogans serovar Canicola PAI-1 infected cyclophosphamide-treated BALB/c mouse assessed as inhibition of bacterial renal colonization at 20 mg/kg,ip using EMJH semi solid medium. Type of series: functional, organism-based. The method in brief: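 Kidneys came from infected cyclophosphamide-treated BALB/c mice dosed once daily for 3 days, including at 20 mg/kg, alongside untreated infected controls. Leptospires were re-isolated by culturing kidney material in semi-solid EMJH medium.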

Series [27] relates to Leptospira interrogans. The series is described as follows: Inhibition of Leptospira rRNA gene amplification assessed as thresholod cycle by SYBR Green dye-based RT-qPCR method (reference value: 11.3).
Series [28] has as its system Leptospira interrogans serovar Canicola. The description is as §1. The class given is functional. The method in brief: as §2
Series [29] can be described thus: as §4. The class given is functional.
The test system of series [30] is THP-1. The series can be described thus: Induction of cell death in human THP1 cells at 0.5 mM after 12 hrs by propidium iodide staining based confocal laser scanning microscopic method. Particulars: thp-1, 12 h, 500 µM. The method in brief: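 THP-1 cells were treated for 12 h and then stained with propidium iodide. Apoptotic and necrotic cells were counted manually and expressed as a percentage. Untreated cells and tert-butylhydroperoxide served as controls. Data are mean ± SD of triplicates.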

On to `CC1(C)CC2=NOC(=O)C2=C(c2cccs2)O1`, for which, in series [1], the survival at 5 mg/kg amounted to 20%. The Activity result in the series with THP-1 [2] is “Non-Toxic”; in the series on THP-1 [22], “Toxic”; with THP-1 [23], “Toxic”; with THP-1 [24] it was “Non-Toxic”; in the series on Leptospira interrogans [27], 18.5. For the same molecule, the outcome in series [3] and in [4] was Active. Further, the result in series [5], in series [6] and in series [7] was inactive. The MIC was found to be 250 µg/mL (≈ 1000 µM) in series [8]; 250 µg/mL (≈ 1000 µM) in series [9]; 250 µg/mL (≈ 1000 µM) in series [10]; 250 µg/mL (≈ 1000 µM) in series [11]; 62.5 µg/mL (≈ 251 µM) in series [12]; 250 µg/mL (≈ 1000 µM) in series [13]. The MIC in series [14] was determined as 250 µg/mL (≈ 1000 µM); in [15] it was 250 µg/mL (≈ 1000 µM); in series [16], 250 µg/mL (≈ 1000 µM); in [17], 125 µg/mL (≈ 501 µM); in [18], 250 µg/mL (≈ 1000 µM); in series [25] it was 250 µg/mL (≈ 1000 µM). In the series on Leptospira interrogans [19], the MIC entry is “inactive”. In addition, the survival at 20 mg/kg in series [20] was 95%. The inhibition result in [21] and in series [26] was “Active” in each case.
Regarding `C[C@H]1c2cccc(O)c2C(=O)C2=C(O)[C@]3(O)C(=O)C(C(N)=O)=C(O)[C@@H](N(C)C)[C@@H]3[C@@H](O)[C@@H]21.O` [DOXYCYCLINE], the outcome in series [28], in series [3] and in series [4] was Active. The outcome in series [5], in series [6] and in series [7] was inactive. For the same molecule, the MIC in [8] stood at 200 µg/mL; in series [9] it was 200 µg/mL; in series [10], 100 µg/mL; in series [11] it was 100 µg/mL; in series [12] it was 200 µg/mL; in series [13], 200 µg/mL. Besides, the MIC came out at 200 µg/mL in series [14]; 200 µg/mL in series [15]; 200 µg/mL in series [16]; 200 µg/mL in [17]; 100 µg/mL in series [18]; 100 µg/mL in series [29]. In [25], this molecule displayed an MIC of 100 µg/mL.
In the case of `CC(C)(C)OO` [TERT-BUTYL HYDROPEROXIDE], in the series with THP-1 [30], the Activity result was “Toxic”.
